Assay results published in PMC2804034 (Journal of medicinal chemistry, 2010).
Values after ≈ are worked out from the molar mass of the structure shown.

What was measured:
[1] = system: Trypanosoma brucei brucei strain 221; assay: Trypanosoma brucei brucei assay; assay type: cell-based; conditions: for MIC50: Trypanosoma brucei, 48 h, read-out: Tbb MIC50; for trypanocidal activity against T. brucei: up to 100 μM
[2] = system: Y strain T. cruzi trypomastigotes; assay: Trypanosoma cruzi assay in infected J774 macrophages; assay type: cell-based; conditions: for activity against T. cruzi: 27 days treatment; for effect against the T. cruzi parasite in cell culture: infected macrophages
cruzain = cruzain (Trypanosoma cruzi, UniProt P25779); assay: Cruzain enzymatic assay in 96-well plate format; assay type: biochemical; conditions: secondary assays performed at UCSF
cruzain, sequence (P25779 123-337 limits assumed): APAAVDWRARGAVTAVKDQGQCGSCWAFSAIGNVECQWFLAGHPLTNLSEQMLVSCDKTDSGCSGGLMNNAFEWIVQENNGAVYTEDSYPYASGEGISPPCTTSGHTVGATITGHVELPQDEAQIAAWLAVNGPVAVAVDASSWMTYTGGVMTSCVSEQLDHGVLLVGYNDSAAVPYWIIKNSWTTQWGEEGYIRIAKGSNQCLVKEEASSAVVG
Method in brief: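 Recombinant cruzain (4 nM final) in 100 mM sodium acetate pH 5.5, 5 mM DTT, 0.001% Triton X-100, preincubated 5 min at room temperature with test compound in DMSO. Reaction started with Z-Phe-Arg-AMC (10 μM). AMC release was followed as the rate of fluorescence increase (ex 355, em 460 nm). DMSO-only wells served as uninhibited control. IC50 was obtained by curve fitting.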

J774 macrophages = assay: Compound toxicity for host macrophages in the T. cruzi assay; assay type: cell-based; conditions: 5 μM

Structure (SMILES) | MIC50 [1] | effect against the T. cruzi parasite in cell culture [2] | further results
N#Cc1nc(NCC(F)F)nc(Nc2cc(F)cc(F)c2)n1 [Compound 31] | 6 µM (≈ 1.87 µg/mL) | – | –
CCn1cnc2c(Nc3cc(F)cc(F)c3)nc(C#N)nc21 [Compound 32, 6-(3,5-difluorophenylamino)-9-ethyl-9H-purine-2-carbonitrile] | 25 µM (≈ 7.51 µg/mL) | no effect | activity against T. cruzi ([2]; 10 μM): inactive
N#Cc1nc(Nc2cccc(C(F)(F)F)c2)nc(NC2CCCC2)n1 [Compound 28] | 25 µM (≈ 8.71 µg/mL) | – | activity against T. cruzi ([2]; 5 μM): inactive
CN1CCN(C(=O)N[C@@H](Cc2ccccc2)C(=O)N[C@H](/C=C/S(=O)(=O)c2ccccc2)CCc2ccccc2)CC1 [Compound K777, reference compound] | – | – | activity against T. cruzi ([2]; 10 μM): cured cell infection
N#Cc1nc(Nc2cccc(F)c2)nc(NC2CCCC2)n1 [Compound 21] | 100 µM (≈ 29.8 µg/mL) | – | –
N#Cc1nc(N)nc(N(c2ccccc2)c2ccccc2)n1 [Compound 4] | > 100 µM | – | IC50 values (in words) (cruzain): mid-nanomolar; trypanocidal activity against T. brucei [1]: no trypanocidal activity
N#Cc1nc(Nc2ccc(Br)cc2)nc(NC2CCCC2)n1 [Compound 26] | > 100 µM | – | –
N#Cc1nc(Nc2cccc(Cl)c2)nc(NC2CCCC2)n1 [Compound 22] | 6 µM (≈ 1.89 µg/mL) | no effect | activity against T. cruzi ([2]; 5 μM): inactive
CCn1cnc2c(Nc3cccc(Cl)c3)nc(C#N)nc21 [Compound 35, 6-(3-chlorophenylamino)-9-ethyl-9H-purine-2-carbonitrile] | 25 µM (≈ 7.47 µg/mL) | no effect | activity against T. cruzi ([2]; 10 μM): inactive
N#Cc1nc(Nc2cc(F)cc(F)c2)nc(NC2CCCC2)n1 [Compound 29, 4-(cyclopentylamino)-6-(3,5-difluorophenylamino)-1,3,5-triazine-2-carbonitrile] | 6 µM (≈ 1.9 µg/mL) | – | toxicity against macrophages (J774 macrophages): toxic
Cc1cccc(Nc2nc(C#N)nc(NC3CCCC3)n2)c1 [Compound 25] | 25 µM (≈ 7.36 µg/mL) | no effect | activity against T. cruzi ([2]; 5 μM): inactive
N#Cc1nc(Nc2ccc(F)cc2)nc(NC2CCCC2)n1 [Compound 24] | > 100 µM | – | –
N#Cc1nc(Nc2cccc(Br)c2)nc(NC2CCCC2)n1 [Compound 23] | 6 µM (≈ 2.16 µg/mL) | no effect | toxicity against macrophages (J774 macrophages): toxic
N#Cc1nc(Nc2cc(Cl)cc(Cl)c2)nc(NC2CCCC2)n1 [Compound 30] | 25 µM (≈ 8.73 µg/mL) | – | activity against T. cruzi ([2]; 5 μM): inactive
N#Cc1nc(Nc2cccc(Cl)c2)c2ncn(C3CCCC3)c2n1 [Compound 36] | 100 µM (≈ 33.9 µg/mL) | no effect | activity against T. cruzi ([2]; 10 μM): inactive
N#Cc1nc(Nc2cccc(-c3ccccc3)c2)nc(NC2CCCC2)n1 [Compound 27] | 25 µM (≈ 8.91 µg/mL) | – | activity against T. cruzi ([2]; 5 μM): inactive
N#Cc1nc(Nc2cccc([N+](=O)[O-])c2)nc(NC2CCCC2)n1 [Compound 20] | 100 µM (≈ 32.5 µg/mL) | – | –
CCOc1nc(C#N)nc(N2CCCCC2)n1 [Compound 3] | > 100 µM | – | IC50 values (in words) (cruzain): mid-nanomolar; trypanocidal activity against T. brucei [1]: no trypanocidal activity
